Reference: ChEMBL document CHEMBL1144897, “A potent, selective inhibitor of matrix metalloproteinase-3 for the topical treatment of chronic dermal ulcers” (J Med Chem, 2003)

Assays:
Stromelysin-1 = Stromelysin-1 (Homo sapiens, UniProt P08254)
Matrilysin = biological target: T1, Matrilysin (Homo sapiens, UniProt P09237); assay: Inhibition of human matrix metalloprotease-7 (MMP-7)
T1 sequence (P09237 whole entry): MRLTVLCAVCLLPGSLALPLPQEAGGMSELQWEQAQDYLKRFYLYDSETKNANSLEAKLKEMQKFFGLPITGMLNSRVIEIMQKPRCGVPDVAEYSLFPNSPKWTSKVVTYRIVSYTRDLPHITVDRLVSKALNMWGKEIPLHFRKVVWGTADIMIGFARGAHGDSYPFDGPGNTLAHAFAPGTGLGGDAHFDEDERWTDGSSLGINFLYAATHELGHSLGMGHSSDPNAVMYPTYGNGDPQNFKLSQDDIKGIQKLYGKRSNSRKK

[1] = biological target: Matrix metalloproteinase-9 (Homo sapiens, UniProt P14780); assay: Inhibition of human matrix metalloprotease-9 (MMP-9)
Matrix metalloproteinase-9, sequence (P14780 whole entry): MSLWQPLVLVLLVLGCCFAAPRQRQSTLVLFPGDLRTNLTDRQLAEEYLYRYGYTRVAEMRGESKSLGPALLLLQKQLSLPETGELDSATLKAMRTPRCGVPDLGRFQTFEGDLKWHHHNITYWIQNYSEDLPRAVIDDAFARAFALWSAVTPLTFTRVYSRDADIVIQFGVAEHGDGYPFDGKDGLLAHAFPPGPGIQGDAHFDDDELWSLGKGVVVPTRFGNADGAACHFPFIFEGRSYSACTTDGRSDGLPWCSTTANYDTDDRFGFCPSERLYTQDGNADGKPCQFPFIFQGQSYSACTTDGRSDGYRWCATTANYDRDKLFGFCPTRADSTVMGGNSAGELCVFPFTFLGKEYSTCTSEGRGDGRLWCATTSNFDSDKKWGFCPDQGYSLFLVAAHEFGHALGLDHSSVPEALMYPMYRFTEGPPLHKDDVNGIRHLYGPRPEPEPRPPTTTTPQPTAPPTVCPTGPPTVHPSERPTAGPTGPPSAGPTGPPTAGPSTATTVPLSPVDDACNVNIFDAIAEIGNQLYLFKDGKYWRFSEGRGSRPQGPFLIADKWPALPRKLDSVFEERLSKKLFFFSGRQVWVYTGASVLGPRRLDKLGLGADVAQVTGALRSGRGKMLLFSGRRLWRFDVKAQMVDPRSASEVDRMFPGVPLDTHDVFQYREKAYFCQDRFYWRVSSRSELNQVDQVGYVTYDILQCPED
Procedure, shortened: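 Human catalytic-domain MMP-9 stock (1 μM) activated with 1 mM APMA for 1 h at 37 °C. Assayed at 1 nM enzyme in Tris buffer pH 7.5 (100 mM Tris, 100 mM NaCl, 10 mM CaCl₂, 0.16% Brij 35) with ≤1% DMSO. Inhibitor preincubated 15 min at 37 °C, then 5 μM Mca-Arg-Pro-Lys-Pro-Tyr-Ala-Nva-Trp-Met-Lys(Dnp)-NH₂ added for 1 h at 37 °C. Fluorescence read at ex 328/em 393 nm; IC50 taken from dose–response.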

[2] = biological target: Matrix metalloproteinase-14 (Homo sapiens, UniProt P50281); assay: Inhibition of Matrix metalloprotease-14
Procedure, shortened: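 Catalytic-domain MMP-14 stock (10 μM) activated with trypsin (5 μg/mL) for 20 min at 25 °C, then quenched with soybean trypsin inhibitor (50 μg/mL). Run in Tris buffer pH 7.5 (100 mM Tris, 100 mM NaCl, 10 mM CaCl₂, 0.16% Brij 35) with 1 nM enzyme and 10 μM Mca-Pro-Leu-Gly-Leu-Dpa-Ala-Arg-NH₂ (final). Fluorogenic cleavage read; IC50 derived.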

Stromelysin-1, sequence (P08254 whole entry): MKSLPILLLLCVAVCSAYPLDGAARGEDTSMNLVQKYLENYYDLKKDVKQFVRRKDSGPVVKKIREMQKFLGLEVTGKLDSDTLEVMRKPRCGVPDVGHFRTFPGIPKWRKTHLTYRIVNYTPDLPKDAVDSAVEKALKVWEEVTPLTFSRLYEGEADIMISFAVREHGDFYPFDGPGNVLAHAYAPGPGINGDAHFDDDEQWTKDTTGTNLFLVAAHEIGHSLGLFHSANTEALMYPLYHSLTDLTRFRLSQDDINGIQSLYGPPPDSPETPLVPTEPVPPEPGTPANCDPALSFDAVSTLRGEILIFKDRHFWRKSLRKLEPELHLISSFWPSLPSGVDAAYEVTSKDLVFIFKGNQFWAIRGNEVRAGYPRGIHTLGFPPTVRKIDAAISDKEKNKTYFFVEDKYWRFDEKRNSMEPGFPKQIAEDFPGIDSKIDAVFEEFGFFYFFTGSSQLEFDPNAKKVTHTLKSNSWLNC

| Structure (SMILES) | IC50 (Stromelysin-1) [nM] | IC50 (Matrilysin) [nM] | IC50 [1] [nM] | IC50 [2] [nM] |
| --- | --- | --- | --- | --- |
| CNC(=O)[C@H](Cc1ccc(OC)cc1)NC(=O)[C@@H](CC(=O)NO)CC(C)C | 30 | 30 |  |  |
| CNC(=O)[C@H](Cc1ccccc1)NC(=O)[C@H](CC(C)C)[C@H](CSc1cccs1)C(=O)NO [BATIMASTAT] |  |  | 0.6 | 4.6 |
